Data as given in PMC5715471 (ACS chemical neuroscience, 2017).

Columns and labels:
[1] = tested on: mouse spared nerve injury (SNI) model; assay: Mechanical sensitivity; type: in vivo
In short: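 Male C57Bl6/J mice with SNI (peroneal and tibial sciatic branches cut, sural spared), confirmed hypersensitive 2 weeks post-surgery and screened 21–60 days after SNI. Single intrathecal 10 μg in 5 μL saline (DMSO <5%, vehicle DMSO-matched). Blinded hindpaw von Frey, modified up–down, at set times. n = 4–11. Mean ± SEM; two-way ANOVA with Bonferroni. Repeat injections ≥14 days apart.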

[2] = tested on: mouse spared nerve injury (SNI) model; assay: Mechanical sensitivity; type: in vivo; remark: listed apart in the source
In short: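 Male C57Bl6/J SNI mice, hindpaw mechanical hypersensitivity confirmed 2 weeks post-surgery. Tail-vein IV injection in 100 μL sterile saline (DMSO stock diluted; vehicle DMSO-matched): test compound 10 mg/kg, gabapentin 100 mg/kg, or vehicle, n = 6 each. Blinded von Frey testing (modified up–down) at set time points. Mean ± SEM; two-way ANOVA with Bonferroni post hoc.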

SNI mice = assay: Rotorod test of motor performance; type: in vivo, mouse; conditions: IV 10 mg/kg, 48 h after injection, third trial
In short: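 SNI mice given IV vehicle or test compound 10 mg/kg in sterile saline, tested 48 h later. Automated rotorod accelerating to 40 rpm over 200 s. Two training runs; latency to fall recorded on third trial. n = 6 per group; two-tailed t test.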

5HT1e = 5HT1e (Homo sapiens, UniProt P28566); assay: PDSP radioligand binding, 5HT1e; conditions: 10 μM
5HT2A = 5HT2A (Homo sapiens, UniProt P28223); assay: PDSP radioligand binding, 5HT2A; conditions: 10 μM
5HT2B = 5HT2B (Homo sapiens, UniProt P41595); assay: PDSP radioligand binding, 5HT2B; conditions: 10 μM
5HT2C = 5HT2C (Homo sapiens, UniProt P28335); assay: PDSP radioligand binding, 5HT2C; conditions: 10 μM
5HT3 = 5HT3 (Homo sapiens, UniProt P46098); assay: PDSP radioligand binding, 5HT3; conditions: 10 μM
5HT6 = 5HT6 (Homo sapiens, UniProt P50406); assay: PDSP radioligand binding, 5HT6; conditions: 10 μM
5HT7 = 5HT7 (Homo sapiens, UniProt P34969); assay: PDSP radioligand binding, 5HT7; conditions: 10 μM
A2B2 = A2B2 (Rattus norvegicus, UniProt P12389+P12390); assay: PDSP radioligand binding, A2B2; conditions: 10 μM
A2B4 = A2B4 (Rattus norvegicus, UniProt P12389+P12392); assay: PDSP radioligand binding, A2B4; conditions: 10 μM
A3B4 = A3B4 (Rattus norvegicus, UniProt P04757+P12392); assay: PDSP radioligand binding, A3B4; conditions: 10 μM
A4B2 = A4B2 (Rattus norvegicus, UniProt P09483+P12390); assay: PDSP radioligand binding, A4B2; conditions: 10 μM
A4B4 = A4B4 (Rattus norvegicus, UniProt P09483+P12392); assay: PDSP radioligand binding, A4B4; conditions: 10 μM
A7 = assay: PDSP radioligand binding, A7; conditions: 10 μM
Alpha1a = Alpha1a (Homo sapiens, UniProt P35348); assay: PDSP radioligand binding, Alpha1a; conditions: 10 μM
Alpha1d = Alpha1d (Homo sapiens, UniProt P25100); assay: PDSP radioligand binding, Alpha1d; conditions: 10 μM
Alpha2b = Alpha2b (Homo sapiens, UniProt P18089); assay: PDSP radioligand binding, Alpha2b; conditions: 10 μM
Alpha1c = assay: PDSP radioligand binding, Alpha1c; conditions: 10 μM
AMPA = assay: PDSP radioligand binding, AMPA
Beta1 = Beta1 (Homo sapiens, UniProt P08588); assay: PDSP radioligand binding, Beta1; conditions: 10 μM
Beta2 = Beta2 (Homo sapiens, UniProt P07550); assay: PDSP radioligand binding, Beta2; conditions: 10 μM
Beta3 = Beta3 (Homo sapiens, UniProt P13945); assay: PDSP radioligand binding, Beta3; conditions: 10 μM
BZP rat brain = assay: PDSP radioligand binding, BZP rat brain; conditions: 10 μM
D1 = D1 (Homo sapiens, UniProt P21728); assay: PDSP radioligand binding, D1; conditions: 10 μM
D2 = D2 (Homo sapiens, UniProt P14416); assay: PDSP radioligand binding, D2; conditions: 10 μM
D3 = D3 (Homo sapiens, UniProt P35462); assay: PDSP radioligand binding, D3; conditions: 10 μM
DOR = DOR (Homo sapiens, UniProt P41143); assay: PDSP radioligand binding, DOR; conditions: 10 μM
H1 = H1 (Homo sapiens, UniProt P35367); assay: PDSP radioligand binding, H1; conditions: 10 μM
H3 = H3 (Homo sapiens, UniProt Q9Y5N1); assay: PDSP radioligand binding, H3; conditions: 10 μM
M1 = M1 (Homo sapiens, UniProt P11229); assay: PDSP radioligand binding, M1; conditions: 10 μM
M2 = M2 (Homo sapiens, UniProt P08172); assay: PDSP radioligand binding, M2; conditions: 10 μM
M4 = M4 (Homo sapiens, UniProt P08173); assay: PDSP radioligand binding, M4; conditions: 10 μM
MOR = MOR (Homo sapiens, UniProt P35372); assay: PDSP radioligand binding, MOR; conditions: 10 μM
NET = NET (Homo sapiens, UniProt P23975); assay: PDSP radioligand binding, NET
NMDA = assay: PDSP radioligand binding, NMDA
PBR = PBR (Rattus norvegicus, UniProt P16257); assay: PDSP radioligand binding, PBR; conditions: 10 μM
SERT = SERT (Homo sapiens, UniProt P31645); assay: PDSP radioligand binding, SERT; conditions: 10 μM
V1A = V1A (Homo sapiens, UniProt P37288); assay: PDSP radioligand binding, V1A
V1B = V1B (Homo sapiens, UniProt P47901); assay: PDSP radioligand binding, V1B
Chain of V1B (P47901 whole entry): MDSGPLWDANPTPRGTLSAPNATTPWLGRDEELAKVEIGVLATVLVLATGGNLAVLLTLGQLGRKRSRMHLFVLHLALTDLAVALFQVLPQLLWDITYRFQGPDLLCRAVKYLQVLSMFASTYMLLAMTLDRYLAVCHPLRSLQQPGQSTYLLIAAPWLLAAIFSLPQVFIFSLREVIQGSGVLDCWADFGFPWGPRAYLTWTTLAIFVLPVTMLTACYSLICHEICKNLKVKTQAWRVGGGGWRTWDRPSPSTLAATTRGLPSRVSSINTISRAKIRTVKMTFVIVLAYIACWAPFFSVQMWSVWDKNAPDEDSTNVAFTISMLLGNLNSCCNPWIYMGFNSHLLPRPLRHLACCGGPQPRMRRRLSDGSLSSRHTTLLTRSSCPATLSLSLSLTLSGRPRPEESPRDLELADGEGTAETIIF

Chain of V1A (P37288 whole entry): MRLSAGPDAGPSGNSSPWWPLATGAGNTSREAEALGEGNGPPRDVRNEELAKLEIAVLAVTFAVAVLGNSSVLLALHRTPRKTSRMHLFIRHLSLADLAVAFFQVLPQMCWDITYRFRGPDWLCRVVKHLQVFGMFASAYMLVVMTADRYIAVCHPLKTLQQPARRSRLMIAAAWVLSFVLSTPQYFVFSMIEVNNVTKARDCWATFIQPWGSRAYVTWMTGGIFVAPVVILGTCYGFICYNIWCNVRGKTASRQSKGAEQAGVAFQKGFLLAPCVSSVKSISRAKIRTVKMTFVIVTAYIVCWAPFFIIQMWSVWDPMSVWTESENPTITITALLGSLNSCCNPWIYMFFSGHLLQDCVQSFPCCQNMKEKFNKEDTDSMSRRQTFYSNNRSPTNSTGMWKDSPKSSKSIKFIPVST
Chain of Alpha1a (P35348 whole entry): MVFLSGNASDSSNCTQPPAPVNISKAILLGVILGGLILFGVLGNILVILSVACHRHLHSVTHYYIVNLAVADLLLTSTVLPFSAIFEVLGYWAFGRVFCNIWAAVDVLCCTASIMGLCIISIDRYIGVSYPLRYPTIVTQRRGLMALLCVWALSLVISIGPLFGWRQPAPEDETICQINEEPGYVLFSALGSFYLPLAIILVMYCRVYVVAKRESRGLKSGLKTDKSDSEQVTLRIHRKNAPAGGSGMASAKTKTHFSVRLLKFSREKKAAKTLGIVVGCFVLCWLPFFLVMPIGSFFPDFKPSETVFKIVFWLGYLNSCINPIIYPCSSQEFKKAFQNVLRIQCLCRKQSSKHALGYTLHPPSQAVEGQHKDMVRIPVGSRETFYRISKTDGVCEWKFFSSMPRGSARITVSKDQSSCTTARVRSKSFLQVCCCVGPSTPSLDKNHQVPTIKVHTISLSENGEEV
Chain of D1 (P21728 whole entry): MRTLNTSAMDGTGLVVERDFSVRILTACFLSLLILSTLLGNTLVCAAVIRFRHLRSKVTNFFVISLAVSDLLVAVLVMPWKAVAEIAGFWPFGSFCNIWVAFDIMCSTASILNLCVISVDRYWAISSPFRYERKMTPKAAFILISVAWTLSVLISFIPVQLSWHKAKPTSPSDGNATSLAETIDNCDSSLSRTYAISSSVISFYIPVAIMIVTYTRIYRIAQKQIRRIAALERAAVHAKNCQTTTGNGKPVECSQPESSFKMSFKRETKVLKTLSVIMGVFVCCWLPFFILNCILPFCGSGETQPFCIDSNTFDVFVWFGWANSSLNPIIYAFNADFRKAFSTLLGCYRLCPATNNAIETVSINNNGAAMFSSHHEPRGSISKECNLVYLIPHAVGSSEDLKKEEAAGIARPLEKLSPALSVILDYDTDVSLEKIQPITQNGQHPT
Chain of 5HT2C (P28335 33-458): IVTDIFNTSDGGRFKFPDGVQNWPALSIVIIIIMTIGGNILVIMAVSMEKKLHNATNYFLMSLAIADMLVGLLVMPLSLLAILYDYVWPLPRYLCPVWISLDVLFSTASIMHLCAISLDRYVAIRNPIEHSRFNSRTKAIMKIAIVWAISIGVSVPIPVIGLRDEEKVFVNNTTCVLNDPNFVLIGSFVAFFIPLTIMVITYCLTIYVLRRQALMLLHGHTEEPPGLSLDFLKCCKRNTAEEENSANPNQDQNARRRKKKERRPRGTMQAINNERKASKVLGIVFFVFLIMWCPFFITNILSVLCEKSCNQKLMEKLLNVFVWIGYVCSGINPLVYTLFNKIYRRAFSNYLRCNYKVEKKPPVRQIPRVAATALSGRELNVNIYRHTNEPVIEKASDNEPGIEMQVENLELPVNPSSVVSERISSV
Chain of 5HT7 (P34969 whole entry): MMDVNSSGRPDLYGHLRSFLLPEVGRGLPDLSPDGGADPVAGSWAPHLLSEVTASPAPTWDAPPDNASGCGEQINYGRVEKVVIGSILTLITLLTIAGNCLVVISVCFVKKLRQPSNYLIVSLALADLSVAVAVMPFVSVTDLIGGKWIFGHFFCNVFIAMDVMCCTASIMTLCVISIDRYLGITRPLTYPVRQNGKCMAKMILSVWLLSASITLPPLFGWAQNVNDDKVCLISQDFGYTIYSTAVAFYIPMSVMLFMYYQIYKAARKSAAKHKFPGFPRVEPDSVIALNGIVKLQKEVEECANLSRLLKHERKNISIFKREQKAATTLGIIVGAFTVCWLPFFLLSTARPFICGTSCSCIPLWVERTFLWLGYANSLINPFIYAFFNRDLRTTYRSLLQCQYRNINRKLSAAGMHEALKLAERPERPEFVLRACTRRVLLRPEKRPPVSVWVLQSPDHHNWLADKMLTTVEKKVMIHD
Chain of M4 (P08173 whole entry): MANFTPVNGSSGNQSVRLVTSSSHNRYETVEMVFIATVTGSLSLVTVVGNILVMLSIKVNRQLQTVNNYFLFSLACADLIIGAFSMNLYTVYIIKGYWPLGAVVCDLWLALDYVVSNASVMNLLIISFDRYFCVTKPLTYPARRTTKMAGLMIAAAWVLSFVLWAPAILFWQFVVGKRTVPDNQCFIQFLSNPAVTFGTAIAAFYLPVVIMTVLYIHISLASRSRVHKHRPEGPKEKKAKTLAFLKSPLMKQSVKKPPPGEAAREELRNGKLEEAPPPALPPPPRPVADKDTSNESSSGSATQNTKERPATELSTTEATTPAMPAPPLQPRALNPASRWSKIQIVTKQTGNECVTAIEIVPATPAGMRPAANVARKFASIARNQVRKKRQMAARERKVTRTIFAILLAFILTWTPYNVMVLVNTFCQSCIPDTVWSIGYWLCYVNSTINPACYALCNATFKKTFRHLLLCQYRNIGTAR
Chain of DOR (P41143 whole entry): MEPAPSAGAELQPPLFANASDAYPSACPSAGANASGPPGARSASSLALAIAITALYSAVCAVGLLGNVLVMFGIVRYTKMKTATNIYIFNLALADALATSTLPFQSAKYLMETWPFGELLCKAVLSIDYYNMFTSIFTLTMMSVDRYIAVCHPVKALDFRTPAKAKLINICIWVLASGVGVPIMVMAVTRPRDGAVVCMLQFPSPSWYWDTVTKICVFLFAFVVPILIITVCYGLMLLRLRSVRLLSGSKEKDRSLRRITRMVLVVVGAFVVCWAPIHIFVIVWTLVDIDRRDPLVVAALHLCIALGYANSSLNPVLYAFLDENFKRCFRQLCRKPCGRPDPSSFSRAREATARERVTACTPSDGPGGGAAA
Chain of Beta3 (P13945 whole entry): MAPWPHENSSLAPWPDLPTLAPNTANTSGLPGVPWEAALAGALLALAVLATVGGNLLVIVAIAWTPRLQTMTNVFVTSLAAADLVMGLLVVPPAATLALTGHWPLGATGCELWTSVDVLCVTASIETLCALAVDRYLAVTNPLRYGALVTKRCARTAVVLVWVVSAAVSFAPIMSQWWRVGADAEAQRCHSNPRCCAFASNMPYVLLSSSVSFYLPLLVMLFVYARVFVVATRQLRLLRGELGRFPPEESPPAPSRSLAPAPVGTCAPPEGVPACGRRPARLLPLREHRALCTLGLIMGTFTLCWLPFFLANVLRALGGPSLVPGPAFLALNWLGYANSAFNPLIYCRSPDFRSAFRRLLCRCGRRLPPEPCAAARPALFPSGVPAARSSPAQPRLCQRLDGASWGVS
Chain of Beta2 (P07550 whole entry): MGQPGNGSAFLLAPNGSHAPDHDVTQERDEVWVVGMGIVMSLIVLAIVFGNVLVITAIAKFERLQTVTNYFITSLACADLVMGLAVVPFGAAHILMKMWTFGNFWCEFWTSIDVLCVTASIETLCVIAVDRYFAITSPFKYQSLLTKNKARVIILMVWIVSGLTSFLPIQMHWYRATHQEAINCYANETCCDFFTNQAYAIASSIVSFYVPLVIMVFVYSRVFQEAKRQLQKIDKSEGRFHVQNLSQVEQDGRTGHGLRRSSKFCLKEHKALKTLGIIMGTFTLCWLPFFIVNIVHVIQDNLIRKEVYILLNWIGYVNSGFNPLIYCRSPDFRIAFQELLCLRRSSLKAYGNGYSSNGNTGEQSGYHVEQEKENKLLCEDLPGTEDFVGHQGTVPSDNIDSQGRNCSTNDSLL
Chain of 5HT2A (P28223 whole entry): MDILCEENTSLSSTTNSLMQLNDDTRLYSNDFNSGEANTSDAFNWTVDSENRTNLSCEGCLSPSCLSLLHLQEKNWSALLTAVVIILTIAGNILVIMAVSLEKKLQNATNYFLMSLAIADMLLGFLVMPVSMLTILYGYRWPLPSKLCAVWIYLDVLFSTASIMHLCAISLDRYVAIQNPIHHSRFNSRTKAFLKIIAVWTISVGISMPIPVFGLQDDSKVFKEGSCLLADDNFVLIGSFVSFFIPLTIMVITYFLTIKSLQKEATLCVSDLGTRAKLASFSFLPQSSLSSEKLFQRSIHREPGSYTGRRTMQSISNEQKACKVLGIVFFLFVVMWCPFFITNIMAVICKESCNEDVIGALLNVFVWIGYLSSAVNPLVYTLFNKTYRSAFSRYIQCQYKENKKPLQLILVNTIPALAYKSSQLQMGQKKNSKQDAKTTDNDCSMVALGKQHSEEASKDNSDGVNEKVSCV

## OCCCN1CCCC2CC1c1cc(-c3ccc(C(F)(F)F)cc3)ccc12 (racemic) [UKH-1114, (±)-9-(4-(Trifluoromethyl)phenyl)-3,4,5,6-tetrahydro-1,6-methanobenzo[c]azocin-2(1H)-yl)propan-1-ol]
[1]; IT
  time of peak relief of mechanical hypersensitivity after dosing: 48 h
[1]; single IT injection, 10 μg, vs vehicle
  effect on SNI-induced mechanical hypersensitivity: significant antimechanical hypersensitivity effects at either 24 or 48 h
[2]; IV 10 mg/kg
  effect on SNI-induced mechanical hypersensitivity: complete reversal of mechanical hypersensitivity
[2]; systemic 10 mg/kg
  duration of relief of mechanical hypersensitivity: 48 h
[2]; systemic 10 mg/kg vs gabapentin 100 mg/kg
  peak magnitude of effect compared with gabapentin: equivalent to 100 mg/kg gabapentin
SNI mice
  effect on motor performance (latency to fall, rotorod): no effect
5HT1e
  inhibition of radioligand binding (Ki column, footnote a): ^a (<50% inhibition of radioligand binding at 10 μM)
5HT2A
  inhibition of radioligand binding (Ki column, footnote a): ^a (<50% inhibition of radioligand binding at 10 μM)
5HT2B
  inhibition of radioligand binding (Ki column, footnote a): ^a (<50% inhibition of radioligand binding at 10 μM)
5HT2C
  inhibition of radioligand binding (Ki column, footnote a): ^a (<50% inhibition of radioligand binding at 10 μM)
5HT3
  inhibition of radioligand binding (Ki column, footnote a): ^a (<50% inhibition of radioligand binding at 10 μM)
5HT6
  inhibition of radioligand binding (Ki column, footnote a): ^a (<50% inhibition of radioligand binding at 10 μM)
5HT7
  inhibition of radioligand binding (Ki column, footnote a): ^a (<50% inhibition of radioligand binding at 10 μM)
A2B2
  inhibition of radioligand binding (Ki column, footnote a): ^a (<50% inhibition of radioligand binding at 10 μM)
A2B4
  inhibition of radioligand binding (Ki column, footnote a): ^a (<50% inhibition of radioligand binding at 10 μM)
A3B4
  inhibition of radioligand binding (Ki column, footnote a): ^a (<50% inhibition of radioligand binding at 10 μM)
A4B2
  inhibition of radioligand binding (Ki column, footnote a): ^a (<50% inhibition of radioligand binding at 10 μM)
A4B4
  inhibition of radioligand binding (Ki column, footnote a): ^a (<50% inhibition of radioligand binding at 10 μM)
A7
  inhibition of radioligand binding (Ki column, footnote a): ^a (<50% inhibition of radioligand binding at 10 μM)
Alpha1a
  inhibition of radioligand binding (Ki column, footnote a): ^a (<50% inhibition of radioligand binding at 10 μM)
Alpha1d
  inhibition of radioligand binding (Ki column, footnote a): ^a (<50% inhibition of radioligand binding at 10 μM)
Alpha2b
  inhibition of radioligand binding (Ki column, footnote a): ^a (<50% inhibition of radioligand binding at 10 μM)
Alpha1c
  inhibition of radioligand binding (Ki column, footnote a): ^a (<50% inhibition of radioligand binding at 10 μM)
AMPA
  Ki: > 10 µM
Beta1
  inhibition of radioligand binding (Ki column, footnote a): ^a (<50% inhibition of radioligand binding at 10 μM)
Beta2
  inhibition of radioligand binding (Ki column, footnote a): ^a (<50% inhibition of radioligand binding at 10 μM)
Beta3
  inhibition of radioligand binding (Ki column, footnote a): ^a (<50% inhibition of radioligand binding at 10 μM)
BZP rat brain
  inhibition of radioligand binding (Ki column, footnote a): ^a (<50% inhibition of radioligand binding at 10 μM)
D1
  inhibition of radioligand binding (Ki column, footnote a): ^a (<50% inhibition of radioligand binding at 10 μM)
D2
  inhibition of radioligand binding (Ki column, footnote a): ^a (<50% inhibition of radioligand binding at 10 μM)
D3
  inhibition of radioligand binding (Ki column, footnote a): ^a (<50% inhibition of radioligand binding at 10 μM)
DOR
  inhibition of radioligand binding (Ki column, footnote a): ^a (<50% inhibition of radioligand binding at 10 μM)
H1
  inhibition of radioligand binding (Ki column, footnote a): ^a (<50% inhibition of radioligand binding at 10 μM)
H3
  inhibition of radioligand binding (Ki column, footnote a): ^a (<50% inhibition of radioligand binding at 10 μM)
M1
  inhibition of radioligand binding (Ki column, footnote a): ^a (<50% inhibition of radioligand binding at 10 μM)
M2
  inhibition of radioligand binding (Ki column, footnote a): ^a (<50% inhibition of radioligand binding at 10 μM)
M4
  inhibition of radioligand binding (Ki column, footnote a): ^a (<50% inhibition of radioligand binding at 10 μM)
MOR
  inhibition of radioligand binding (Ki column, footnote a): ^a (<50% inhibition of radioligand binding at 10 μM)
NET
  Ki: 1.05 µM
NMDA
  Ki: 6.72 µM
PBR
  inhibition of radioligand binding (Ki column, footnote a): ^a (<50% inhibition of radioligand binding at 10 μM)
SERT
  inhibition of radioligand binding (Ki column, footnote a): ^a (<50% inhibition of radioligand binding at 10 μM)
V1A
  Ki: > 10 µM
V1B
  Ki: > 10 µM
